Results reported in ChEMBL document CHEMBL1268915, “Optimization of a series of dipeptides with a P3 threonine residue as non-covalent inhibitors of the chymotrypsin-like activity of the human 20S proteasome” (Bioorg Med Chem Lett, 2010).
Activity calls are given as the source filed them. The calls are words filed in the database; no cut-off is given here. Residues, ends and D or L forms follow the SMILES beside them. *: point of attachment. NHBn = c1ccc(CN*)cc1; Bn = c1ccc(C*)cc1

Assays:
[1] = Inhibition of chymotrypsin-like activity of human 20s proteasome beta5 subunit in human erythrocyte assessed as hydrolysis of Ac-WLA-AMC fluorogenic substrate
[2] = (§1) Inhibition of TNF-alpha-induced NF-kappaB activation in human HEK293 cells after 3 hrs by luciferase reporter gene assay; assay type: cell-based; conditions: HEK293, 3 h
Summary of the method: (§2)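 NF-κB-luciferase reporter in HEK293 cells (10,000 per well). Cells were pre-incubated with compound for 1 h, then stimulated with 10 ng/ml TNF-α for 3 h with compound still present. IC50 and percentage inhibition were reported as means of at least three independent experiments.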

HEK293 = experiment: as §1; assay type: cell-based; set-up: concentration or dose not given beside the values; conditions: dose or concentration not given here; summary of the method: as §2
[3] = Cytotoxicity against human Calu6 cells assessed as cellular ATP level after 72 hrs by luminescence-based ATPlite assay; assay type: cell-based, Calu-6; conditions: read-out: LC50
Summary of the method: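 Calu6 cells, 2000 per well, incubated with compound for 72 h. Viability read as cellular ATP by luminescence (ATPlite). Values are means of at least three independent experiments.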

[4] = Inhibition of chymotrypsin-like activity of human 20s proteasome beta-1 subunit in human erythrocyte assessed as hydrolysis of Ac-WLA-AMC fluorogenic substrate
[5] = Inhibition of chymotrypsin-like activity of human 20s proteasome beta2 subunit in human erythrocyte assessed as hydrolysis of Ac-WLA-AMC fluorogenic substrate
[6] = target: Cathepsin B (Homo sapiens) (UniProt P07858); experiment: Inhibition of human cathepsin B at 100uM
[7] = target: Procathepsin L (Homo sapiens) (UniProt P07711); experiment: Inhibition of human cathepsin L at 100uM
[8] = target: T1, Coagulation factor XII (Homo sapiens) (UniProt P00748); experiment: Inhibition of human coagulation factor beta 12a at 100 uM
T1 sequence (whole entry): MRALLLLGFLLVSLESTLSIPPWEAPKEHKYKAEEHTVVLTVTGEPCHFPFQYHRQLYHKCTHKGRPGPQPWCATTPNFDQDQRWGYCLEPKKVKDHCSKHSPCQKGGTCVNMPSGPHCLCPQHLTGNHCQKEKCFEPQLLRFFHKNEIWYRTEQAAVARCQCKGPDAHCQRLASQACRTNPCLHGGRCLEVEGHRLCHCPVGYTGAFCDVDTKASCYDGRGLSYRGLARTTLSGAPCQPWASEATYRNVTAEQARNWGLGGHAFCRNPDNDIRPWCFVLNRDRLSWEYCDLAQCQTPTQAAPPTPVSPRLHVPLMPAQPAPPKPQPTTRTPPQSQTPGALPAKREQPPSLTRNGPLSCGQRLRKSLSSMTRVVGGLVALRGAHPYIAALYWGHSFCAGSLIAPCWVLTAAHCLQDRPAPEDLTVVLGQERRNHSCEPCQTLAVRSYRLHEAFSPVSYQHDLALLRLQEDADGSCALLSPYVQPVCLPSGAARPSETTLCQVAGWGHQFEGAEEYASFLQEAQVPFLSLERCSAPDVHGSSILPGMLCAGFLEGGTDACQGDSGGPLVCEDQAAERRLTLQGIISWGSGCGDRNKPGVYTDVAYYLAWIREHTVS

Homo sapiens [9] = organism: Homo sapiens; experiment: Inhibition of human chymotrypsin at 100 uM
Homo sapiens [10] = organism: Homo sapiens; experiment: Inhibition of human elastase at 100 uM
[11] = target: Plasminogen (Homo sapiens) (UniProt P00747); experiment: Inhibition of human plasmin at 100 uM
[12] = target: Prothrombin (Homo sapiens) (UniProt P00734); experiment: Inhibition of human thrombin at 100 uM
[13] = target: Tissue-type plasminogen activator (Homo sapiens) (UniProt P00750); experiment: Inhibition of tissue plasminogen activator at 100 uM
Trypsin (Homo sapiens) = Trypsin (Homo sapiens) (UniProt P07477+P07478+P35030); experiment: Inhibition of human trypsin at 100 uM; assay type: protein assay
[14] = target: T2, Calpain-1 catalytic subunit (Homo sapiens) (UniProt P07384); experiment: Inhibition of human calpain 1 at 100 uM
T2 sequence (whole entry): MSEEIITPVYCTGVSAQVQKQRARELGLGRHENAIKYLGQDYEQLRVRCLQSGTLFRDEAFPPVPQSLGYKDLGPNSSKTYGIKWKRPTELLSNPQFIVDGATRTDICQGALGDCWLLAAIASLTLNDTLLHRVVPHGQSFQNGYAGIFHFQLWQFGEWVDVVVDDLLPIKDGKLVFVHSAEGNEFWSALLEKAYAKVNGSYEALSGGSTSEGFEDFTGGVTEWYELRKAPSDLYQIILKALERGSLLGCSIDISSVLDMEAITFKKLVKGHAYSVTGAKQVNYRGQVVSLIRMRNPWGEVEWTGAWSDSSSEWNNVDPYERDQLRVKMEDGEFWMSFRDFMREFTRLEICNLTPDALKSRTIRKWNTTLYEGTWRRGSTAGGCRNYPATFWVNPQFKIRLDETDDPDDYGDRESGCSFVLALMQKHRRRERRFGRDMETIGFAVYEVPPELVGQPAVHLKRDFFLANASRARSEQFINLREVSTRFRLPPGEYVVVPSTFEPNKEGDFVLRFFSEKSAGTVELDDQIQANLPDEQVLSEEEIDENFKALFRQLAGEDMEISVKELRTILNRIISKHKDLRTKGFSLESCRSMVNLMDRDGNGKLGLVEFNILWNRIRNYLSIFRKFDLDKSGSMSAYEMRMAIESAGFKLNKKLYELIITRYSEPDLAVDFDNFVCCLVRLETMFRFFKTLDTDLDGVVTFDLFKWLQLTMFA

Sequence of Plasminogen (Homo sapiens) (P00747 97-580 limits assumed): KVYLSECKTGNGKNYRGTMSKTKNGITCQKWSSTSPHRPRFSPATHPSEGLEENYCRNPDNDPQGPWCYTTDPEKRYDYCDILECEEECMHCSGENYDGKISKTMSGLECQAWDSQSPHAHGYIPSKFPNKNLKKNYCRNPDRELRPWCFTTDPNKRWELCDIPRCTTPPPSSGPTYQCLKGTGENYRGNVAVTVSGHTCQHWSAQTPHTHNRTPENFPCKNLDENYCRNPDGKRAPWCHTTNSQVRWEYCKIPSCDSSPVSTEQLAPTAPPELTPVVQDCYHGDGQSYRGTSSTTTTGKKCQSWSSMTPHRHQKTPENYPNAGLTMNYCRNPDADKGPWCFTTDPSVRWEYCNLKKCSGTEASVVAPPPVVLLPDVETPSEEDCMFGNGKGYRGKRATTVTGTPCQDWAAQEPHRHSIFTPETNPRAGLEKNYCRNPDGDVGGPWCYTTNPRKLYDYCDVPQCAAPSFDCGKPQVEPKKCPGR
Sequence of Plasminogen (Homo sapiens) (P00747 581-810 limits assumed): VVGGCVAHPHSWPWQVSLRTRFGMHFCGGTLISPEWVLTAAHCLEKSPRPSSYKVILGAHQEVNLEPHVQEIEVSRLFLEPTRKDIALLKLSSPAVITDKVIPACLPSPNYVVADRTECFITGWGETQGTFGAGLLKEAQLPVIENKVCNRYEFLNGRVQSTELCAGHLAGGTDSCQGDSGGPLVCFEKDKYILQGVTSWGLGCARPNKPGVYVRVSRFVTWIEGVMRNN
Sequence of Tissue-type plasminogen activator (Homo sapiens) (P00750 36-562 limits assumed): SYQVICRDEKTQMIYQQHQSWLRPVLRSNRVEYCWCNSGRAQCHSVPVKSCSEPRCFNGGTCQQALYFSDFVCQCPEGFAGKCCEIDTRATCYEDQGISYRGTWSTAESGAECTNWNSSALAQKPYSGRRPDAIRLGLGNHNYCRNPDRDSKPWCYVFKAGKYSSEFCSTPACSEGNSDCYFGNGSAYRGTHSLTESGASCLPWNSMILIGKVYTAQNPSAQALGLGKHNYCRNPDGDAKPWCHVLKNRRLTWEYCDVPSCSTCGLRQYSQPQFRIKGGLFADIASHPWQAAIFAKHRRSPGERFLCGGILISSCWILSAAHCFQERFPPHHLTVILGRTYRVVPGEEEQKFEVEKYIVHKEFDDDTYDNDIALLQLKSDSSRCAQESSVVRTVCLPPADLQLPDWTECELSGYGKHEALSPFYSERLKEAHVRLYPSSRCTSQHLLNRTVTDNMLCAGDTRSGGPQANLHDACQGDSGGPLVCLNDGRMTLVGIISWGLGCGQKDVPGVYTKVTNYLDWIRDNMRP
Sequence of Procathepsin L (Homo sapiens) (P07711 114-333 limits assumed): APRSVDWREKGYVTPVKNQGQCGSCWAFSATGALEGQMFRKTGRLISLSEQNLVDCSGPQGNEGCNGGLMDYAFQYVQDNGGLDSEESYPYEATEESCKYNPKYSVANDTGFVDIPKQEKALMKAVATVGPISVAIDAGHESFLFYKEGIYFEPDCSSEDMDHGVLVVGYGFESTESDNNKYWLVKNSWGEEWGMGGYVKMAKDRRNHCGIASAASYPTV

Row | Compound | IC50 [1] | IC50 [2] | inhibition (HEK293) | CC50 at 72 h [3] | IC50 [4] | IC50 [5] | inhibition [6] | inhibition [7] | inhibition [8] | inhibition (Homo sapiens [9]) | inhibition (Homo sapiens [10]) | inhibition [11] | inhibition [12] | inhibition [13] | inhibition (Trypsin (Homo sapiens)) | inhibition [14]
1 | Cc1ccc(CNC(=O)[C@H](CCc2ccccc2)NC(=O)[C@H](CCc2ccccc2)NC(=O)Cc2cccc(Oc3ccccc3)c2)cc1 | 1100 nM | > 50000 nM | 28% | > 25000 nM | > 20 µM | > 20 µM | Active | Active | Active | Active | Active | Active | Active | Active | Active | Active
2 | Cc1ccc(CNC(=O)[C@H](CCc2ccccc2)NC(=O)[C@@H](NC(=O)CCc2ccccc2C)[C@@H](C)O)cc1 | 120 nM | 690 nM | 80% | 2300 nM | > 20 µM | > 20 µM | Active | Active | Active | Active | Active | Active | Active | Active | Active | Active
3 | COc1ccc2c(c1)C(CC(=O)N[C@H](C(=O)N[C@@H](CCc1ccccc1)C(=O)NCc1ccc(C)cc1)[C@@H](C)O)CC2=O (stereo partly specified) | 25 nM | 320 nM | 89% | 1200 nM | > 20 µM | > 20 µM | Active | Active | Active | Active | Active | Active | Active | Active | Active | Active
4 | Cc1ccc(CNC(=O)[C@H](CCc2ccccc2)NC(=O)[C@@H](NC(=O)Cc2cccc(Oc3ccccc3)c2)[C@@H](C)O)cc1 | 450 nM | 24000 nM | 30% | 15000 nM | > 20 µM | > 20 µM | Active | Active | Active | Active | Active | Active | Active | Active | Active | Active
5 | Cc1ccc(CNC(=O)[C@H](CCc2ccccc2)NC(=O)[C@@H](NC(=O)C(C)(C)Oc2ccccc2Cl)[C@@H](C)O)cc1 | 75 nM | 690 nM | 97% | 1500 nM | > 20 µM | > 20 µM | Active | Active | Active | Active | Active | Active | Active | Active | Active | Active
6 | COC[C@H](NC(=O)Cc1cccc(Oc2ccccc2)c1)C(=O)N[C@@H](CCc1ccccc1)C(=O)NCc1ccc(C)cc1 | 550 nM | 6100 nM | 40% | > 25000 nM | > 20 µM | > 20 µM | Active | Active | Active | Active | Active | Active | Active | Active | Active | Active
7 | C[C@@H](O)[C@H](NC(=O)c1ccc(OCc2ccccc2)cc1)C(=O)N[C@@H](CCc1ccccc1)C(=O)NCCc1cccs1 | 3200 nM | > 50000 nM | – | > 25000 nM | > 20 µM | > 20 µM | Active | Active | Active | Active | Active | Active | Active | Active | Active | Active
8 | Cc1ccsc1CNC(=O)[C@H](CCc1ccccc1)NC(=O)[C@@H](NC(=O)c1ccc(OCc2ccccc2)cc1)[C@@H](C)O | – | 28 nM | 81% | 110 nM | > 20 µM | > 20 µM | Active | Active | Active | Active | Active | Active | Active | Active | Active | Active
9 | C[C@H](NC(=O)[C@@H](N)Cc1ccc(OCc2ccccc2)cc1)C(=O)N[C@@H](Cc1c[nH]c2ccccc12)C(=O)NCc1ccccc1 (H-Tyr(Bn)-Ala-Trp-NHBn) | – | – | – | – | > 20 µM | > 20 µM | Active | Active | Active | Active | Active | Active | Active | Active | Active | Active
10 | Cc1ccccc1CCC(=O)N[C@H](C(=O)N[C@@H](CCc1ccccc1)C(=O)NCc1ccccc1Cl)[C@@H](C)O | – | 330 nM | 71% | 2700 nM | > 20 µM | > 20 µM | Active | Active | Active | Active | Active | Active | Active | Active | Active | Active
11 | COc1ccc(CNC(=O)[C@@H](NC(=O)[C@H](Cc2cc(OC)c(OC)c(OC)c2)NC(=O)Cc2cccc(Oc3ccccc3)c2)C(C)C)c(O)c1 | 15 nM | – | – | – | > 20 µM | > 20 µM | Active | Active | Active | Active | Active | Active | Active | Active | Active | Active
12 | CC(NC(=O)[C@H](CCc1ccccc1)NC(=O)[C@@H](NC(=O)c1ccc(OCc2ccccc2)cc1)[C@@H](C)O)c1ccccc1 (stereo partly specified) | > 100000 nM | > 50000 nM | – | 9000 nM | > 20 µM | > 20 µM | Active | Active | Active | Active | Active | Active | Active | Active | Active | Active
